Source: ChEMBL document CHEMBL4002619, “Targeting Type 2 Diabetes with C-Glucosyl Dihydrochalcones as Selective Sodium Glucose Co-Transporter 2 (SGLT2) Inhibitors: Synthesis and Biological Evaluation” (J Med Chem, 2017)
Activity calls are given as the source filed them. The calls are words filed in the database; no cut-off is given here.

Assays:
Format in all cases: cell-based
[1] = molecular target: T1, Sodium/glucose cotransporter 2 (Homo sapiens) (UniProt P31639); assay: Inhibition of human SGLT2 expressed in HEK293 cells assessed as reduction in 2-deoxyglucose uptake at 100 uM pretreated for 10 mins followed by 2-deoxyglucose addition in presence of sodium buffer measured after 1 hr by resazurin dye based fluorescence assay
T1 sequence (whole entry): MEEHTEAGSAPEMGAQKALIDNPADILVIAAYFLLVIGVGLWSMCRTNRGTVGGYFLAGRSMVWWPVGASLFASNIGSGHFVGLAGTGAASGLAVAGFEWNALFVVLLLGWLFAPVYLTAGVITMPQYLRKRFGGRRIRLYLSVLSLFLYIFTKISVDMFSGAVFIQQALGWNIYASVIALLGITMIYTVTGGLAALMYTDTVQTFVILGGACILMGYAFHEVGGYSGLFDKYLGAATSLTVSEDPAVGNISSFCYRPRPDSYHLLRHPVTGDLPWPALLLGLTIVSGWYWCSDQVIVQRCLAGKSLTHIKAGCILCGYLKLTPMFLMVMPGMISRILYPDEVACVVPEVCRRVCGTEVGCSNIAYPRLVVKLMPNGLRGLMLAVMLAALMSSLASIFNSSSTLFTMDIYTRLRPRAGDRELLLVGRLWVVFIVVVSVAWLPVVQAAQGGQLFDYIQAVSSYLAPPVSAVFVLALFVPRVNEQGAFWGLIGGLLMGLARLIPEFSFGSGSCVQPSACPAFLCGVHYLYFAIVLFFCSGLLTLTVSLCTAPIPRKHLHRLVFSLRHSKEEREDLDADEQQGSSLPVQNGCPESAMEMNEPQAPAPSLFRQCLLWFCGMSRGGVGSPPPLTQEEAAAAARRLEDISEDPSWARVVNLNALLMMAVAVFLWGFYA
Outline: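 Stably transfected HEK293 expressing human SGLT2 (pCMV6-Neo, G418-selected), 2.0 × 10^4 cells/well, 24 h; 1 h preincubation in KRPH buffer at 37 °C; compound 100 µM; 2-deoxyglucose 1 mM, 1 h at 37 °C; NaOH lysis at 80-85 °C, neutralised; enzymatic cycling (G6PDH, NADP+, diaphorase, 10 µM resazurin, pH 8.2) 15-20 h; fluorescence ex 560/em 590 nm. Mean ± SD, three independent experiments.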

[2] = molecular target: T2, Sodium/glucose cotransporter 2 (Homo sapiens, UniProt P31639); assay: Inhibition of human SGLT2 expressed in HEK293 cells assessed as reduction in 2-deoxyglucose uptake pretreated for 10 mins followed by 2-deoxyglucose addition in presence of sodium buffer measured after 1 hr by resazurin dye based fluorescence assay
T2 sequence (P31639 whole entry): T1 sequence (whole entry)

HEK293 = assay: Cytotoxicity in HEK293 cells assessed as cell viability at 100 uM measured after 20 to 24 hrs by Cell-Titer Blue fluorescence assay; settings: human, hek293, 100 µM
Outline: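 HEK293 cells (DMEM, 10% FBS, 37 °C, 5% CO2) seeded 2.0 × 10^4 cells/well 24 h before; compound at 100 µM in triplicate, 20-24 h at 37 °C; CellTiter-Blue 4 h at 37 °C; fluorescence ex 560/em 590 nm; viability as treated/untreated fluorescence ratio, %. DMSO-treated wells run alongside. Mean ± SD of three independent experiments.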

[3] = Inhibition of GLUT in HEK293 cells assessed as reduction in 2-deoxyglucose uptake at 100 uM pretreated for 10 mins followed by 2-deoxyglucose addition in presence of choline buffer measured after 1 hr by resazurin dye based fluorescence assay; settings: human
Outline: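 SGLT1 and SGLT2 stable HEK293 lines (G418-selected) assayed in sodium-free buffer, NaCl replaced by choline chloride; compounds at 100 µM; phlorizin and cytochalasin B as controls. 2-deoxyglucose 1 mM, 1 h at 37 °C; lysis in 0.1 M NaOH, 80-85 °C 40 min, neutralised; G6PDH/NADP+/diaphorase/resazurin cycling 15-20 h at 37 °C; resorufin fluorescence ex 560/em 590 nm.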

[4] = molecular target: T3, Sodium/glucose cotransporter 1 (Homo sapiens, UniProt P13866); assay: Inhibition of human SGLT1 expressed in HEK293 cells assessed as reduction in 2-deoxyglucose uptake at 100 uM pretreated for 10 mins followed by 2-deoxyglucose addition in presence of sodium buffer measured after 1 hr by resazurin dye based fluorescence assay; settings: hek293, 1 h
T3 sequence (P13866 whole entry): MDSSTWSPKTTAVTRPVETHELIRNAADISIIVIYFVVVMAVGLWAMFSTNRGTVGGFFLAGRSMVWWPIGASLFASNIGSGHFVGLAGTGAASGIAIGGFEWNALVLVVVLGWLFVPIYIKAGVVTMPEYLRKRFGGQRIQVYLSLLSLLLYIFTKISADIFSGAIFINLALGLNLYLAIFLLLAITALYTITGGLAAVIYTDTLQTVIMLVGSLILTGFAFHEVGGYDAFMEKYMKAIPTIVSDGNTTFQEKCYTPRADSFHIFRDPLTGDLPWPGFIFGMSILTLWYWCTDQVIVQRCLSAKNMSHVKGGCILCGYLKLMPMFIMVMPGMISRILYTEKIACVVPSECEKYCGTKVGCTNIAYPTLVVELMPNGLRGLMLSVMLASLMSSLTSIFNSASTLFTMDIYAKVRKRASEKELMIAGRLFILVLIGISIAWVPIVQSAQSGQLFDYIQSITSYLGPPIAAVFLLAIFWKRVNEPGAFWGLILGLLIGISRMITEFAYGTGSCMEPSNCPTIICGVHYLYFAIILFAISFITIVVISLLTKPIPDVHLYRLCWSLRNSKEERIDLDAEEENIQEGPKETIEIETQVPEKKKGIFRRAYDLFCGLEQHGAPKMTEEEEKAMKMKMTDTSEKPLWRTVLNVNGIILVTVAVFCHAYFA

[5] = Inhibition of GLUT in HEK293 cells assessed as reduction in 2-deoxyglucose uptake pretreated for 10 mins followed by 2-deoxyglucose addition in presence of sodium buffer measured after 1 hr by resazurin dye based fluorescence assay; settings: human
[6] = Inhibition of GLUT in HEK293 cells assessed as reduction in 2-deoxyglucose uptake pretreated for 10 mins followed by 2-deoxyglucose addition in presence of choline buffer measured after 1 hr by resazurin dye based fluorescence assay; settings: human

| Compound | inhibition [1] | IC50 [2] [µM] | Activity (HEK293) | inhibition (INH) [3] | inhibition (INH) [4] | inhibition (INH) [5] | inhibition (INH) [6] |
| --- | --- | --- | --- | --- | --- | --- | --- |
| CCCOc1ccc(CCC(=O)c2c(O)cc(O)cc2O)cc1 | Active | 16.4 | Non-Toxic | Active | Active |  |  |
| O=C(CCc1ccc(O)cc1)c1c(O)cc(O)cc1O[C@@H]1O[C@H](CO)[C@@H](O)[C@H](O)[C@H]1O [PHLORIZIN] | Active |  | Non-Toxic |  |  |  |  |
| O=C(/C=C/c1ccc(Br)cc1)c1c(O)cc(O)cc1O [4-BROMO-2',4',6'-TRIHYDROXYCHALCONE] | Active | 23.5 | Non-Toxic | Active | Active |  |  |
| Cc1ccc(/C=C/C(=O)c2c(O)cc(O)cc2O)cc1 | Active | 34.1 | Non-Toxic | Active | Active |  |  |
| CCOc1ccc(Cc2cc([C@@H]3O[C@H](CO)[C@@H](O)[C@H](O)[C@H]3O)ccc2Cl)cc1 [DAPAGLIFLOZIN] | Active |  |  |  | Active |  |  |
| COc1ccc(/C=C/C(=O)c2c(O)cc(O)cc2O)cc1 [4-METHOXYL-2',4',6'-TRIHYDROXYCHALCONE] | Active | 18.2 | Non-Toxic | Active | Active |  |  |
| O=C(CCc1ccc(F)cc1)c1c(O)cc(O)c([C@@H]2O[C@H](CO)[C@@H](O)[C@H](O)[C@H]2O)c1O | Active | 0.0091 | Non-Toxic | Not Active | Active |  |  |
| O=C(CCc1ccccc1)c1c(O)cc(O)cc1O | Active | 14.7 | Non-Toxic | Active | Active |  |  |
| COc1ccc(CCC(=O)c2c(O)cc(O)cc2O)cc1 | Active | 18.7 | Non-Toxic | Active | Active |  |  |
| Cc1ccc(CCC(=O)c2c(O)cc(O)cc2O)cc1 | Active | 18 | Non-Toxic | Active | Active |  |  |
| C=CCOc1ccc(/C=C/C(=O)c2c(O)cc(O)cc2O)cc1 | Active | 26.2 | Non-Toxic | Active | Active |  |  |
| O=C(/C=C/c1ccccc1)c1c(O)cc(O)cc1O [2',4',6-TRIHYDROXYCHALCONE] | Active |  |  |  |  |  |  |
| O=C(CCc1ccc(O)cc1)c1c(O)cc(O)c([C@@H]2O[C@H](CO)[C@@H](O)[C@H](O)[C@H]2O)c1O | Active | 0.0119 | Non-Toxic | Not Active | Active |  |  |
| COc1ccc(CCC(=O)c2c(O)cc(O)c([C@@H]3O[C@H](CO)[C@@H](O)[C@H](O)[C@H]3O)c2O)cc1 | Active | 0.0213 | Non-Toxic | Not Active | Active |  |  |
| CCOc1ccc(CCC(=O)c2c(O)cc(O)c([C@@H]3O[C@H](CO)[C@@H](O)[C@H](O)[C@H]3O)c2O)cc1 | Active | 0.0217 | Non-Toxic | Not Active | Active |  |  |
| O=C(/C=C/c1ccc(F)cc1)c1c(O)cc(O)cc1O [4-FLUORO-2',4',6'-TRIHYDROXYCHALCONE] | Active | 51.7 | Non-Toxic | Active | Active |  |  |
| CCOc1ccc(/C=C/C(=O)c2c(O)cc(O)cc2O)cc1 | Active | 26 | Non-Toxic | Active | Active |  |  |
| O=C(/C=C/c1ccc(OCc2ccccc2)cc1)c1c(O)cc(O)cc1O | Active | 22.7 | Non-Toxic | Active | Active |  |  |
| CCCOc1ccc(CCC(=O)c2c(O)cc(O)c([C@@H]3O[C@H](CO)[C@@H](O)[C@H](O)[C@H]3O)c2O)cc1 | Active | 0.0227 | Non-Toxic | Not Active | Active |  |  |
| O=C(CCc1ccccc1)c1c(O)cc(O)c([C@@H]2O[C@H](CO)[C@@H](O)[C@H](O)[C@H]2O)c1O | Active | 0.0198 | Non-Toxic | Not Active | Active |  |  |
| C=C1[C@@H](C)[C@H]2[C@H](Cc3ccccc3)NC(=O)[C@]23OC(=O)/C=C/[C@H](O)CCC[C@@H](C)C/C=C/[C@H]3[C@@H]1O [CYTOCHALASIN B] |  |  |  |  |  | Active | Active |
| Cc1ccc(CCC(=O)c2c(O)cc(O)c([C@@H]3O[C@H](CO)[C@@H](O)[C@H](O)[C@H]3O)c2O)cc1 | Active | 0.0182 | Non-Toxic | Not Active | Active |  |  |
| O=C(CCc1ccc(O)cc1)c1c(O)cc(O)cc1O [PHLORETIN] | Active | 18.3 | Non-Toxic | Active |  |  |  |
| CCOc1ccc(CCC(=O)c2c(O)cc(O)cc2O)cc1 | Active | 16.7 | Non-Toxic | Active | Active |  |  |
| O=C(CCc1ccc(F)cc1)c1c(O)cc(O)cc1O | Active | 15.8 | Non-Toxic | Active | Active |  |  |
